A short description of series [1]: Cytotoxicity against human Fem-X cells assessed as cell survival after 72 hrs by MTT assay. In kind it is functional, cell-based. The procedure, abridged:
(§1)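 Cells seeded (HeLa 2000, MDA-MB-453 3000, others 5000 per well), treated 24 h later (K562 after 2 h). Five double-diluted final concentrations, 200–12.5 μM, from 10 mM DMSO stocks, in RPMI-1640 with 10% FBS, pH 7.2, 72 h. MTT 4 h at 37 °C, SDS added, A570 read next day. Survival relative to medium control; IC50 from survival curves; triplicate; cisplatin positive control.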
(In general: Tetrazolium dyes change colour on reduction, which living cells bring about.)

In a further series the test system is Saccharomyces cerevisiae. The series can be described thus: Antifungal activity against Saccharomyces cerevisiae ATCC 9763 after 24 hrs by microbroth double dilution method. In kind it is functional. (In general: In broth dilution the organism is exposed to a series of concentrations in liquid medium.)
A further series relates to MDA-MB-453. The experiment in a line: Cytotoxicity against human MDA-MB-453 cells assessed as cell survival after 72 hrs by MTT assay. The settings on record: MDA-MB-453, 72 h. In kind it is functional, cell-based. The method, boiled down: as §1
The next series relates to Staphylococcus aureus. The experiment in a line: Antibacterial activity against Staphylococcus aureus ATCC 6538 after 24 hrs by microbroth double dilution method. In kind it is functional. The settings on record: ATCC 6538, 24 h. The procedure, abridged:
(§2)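 Microbroth double dilution in Mueller Hinton broth; compound stock 10 mg/mL in DMSO serially halved across rows. Wells inoculated with 10 μL culture at 10^6 cells/mL, incubated 37 °C for 24 h. Amikacin row as positive control, DMSO row as negative control. MIC taken as lowest concentration inhibiting bacterial growth.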

Another series relates to Micrococcus luteus. The experiment in a line: Antibacterial activity against Micrococcus luteus ATCC 4698 after 24 hrs by microbroth double dilution method. In kind it is functional. The settings on record: ATCC 4698, 24 h. The method, boiled down:
as §2

For the next series, the system named is Candida albicans. The series can be described thus: Antifungal activity against Candida albicans ATCC 10231 after 24 hrs by microbroth double dilution method. The format is functional.
A further series concerns Micrococcus flavus. The series can be described thus: Antibacterial activity against Micrococcus flavus ATCC 10240 after 24 hrs by microbroth double dilution method. The format is functional. Particulars: ATCC 10240, 24 h. The procedure, abridged: as §2
For the next series, the system named is MRC5. The experiment in a line: Cytotoxicity against human MRC5 cells assessed as cell survival after 72 hrs by MTT assay. The format is cell-based. The settings on record: MRC5, 72 h. The method, boiled down:
as §1

The test system of the next series is Escherichia coli. The series can be described thus: Antibacterial activity against Escherichia coli ATCC 25922 after 24 hrs by microbroth double dilution method. The format is functional. The settings on record: ATCC 25922, 24 h. The method, boiled down:
as §2

Another series relates to Kocuria rhizophila. The series can be described thus: Antibacterial activity against Kocuria rhizophila ATCC 9341 after 24 hrs by microbroth double dilution method. The settings on record: ATCC 9341, 24 h. The format is functional. The method, boiled down: as §2
For the next series, the system named is Aspergillus brasiliensis. The experiment in a line: Antifungal activity against Aspergillus brasiliensis ATCC 16404 after 24 hrs by microbroth double dilution method. In kind it is functional.
For a further series, the system named is A549. The experiment in a line: Cytotoxicity against human A549 cells assessed as cell survival after 72 hrs by MTT assay. In kind it is functional, cell-based. The settings on record: A549, 72 h. The method, boiled down: as §1
Another series relates to Clostridium sporogenes. The experiment in a line: Antibacterial activity against Clostridium sporogenes ATCC 19404 after 24 hrs by microbroth double dilution method. In kind it is functional. The settings on record: ATCC 19404, 24 h. The method, boiled down:
as §2

The test system of another series is Proteus hauseri. The series can be described thus: Antibacterial activity against Proteus hauseri ATCC 13315 after 24 hrs by microbroth double dilution method. The format is functional. Particulars: ATCC 13315, 24 h. The procedure, abridged:
as §2

The test system of a further series is Pseudomonas aeruginosa. The experiment in a line: Antibacterial activity against Pseudomonas aeruginosa ATCC 9027 after 24 hrs by microbroth double dilution method. In kind it is functional. The settings on record: ATCC 9027, 24 h. The procedure, abridged: as §2
Another series has as its system HeLa. The experiment in a line: Cytotoxicity against human HeLa cells assessed as cell survival after 72 hrs by MTT assay. The format is functional, cell-based. The method, boiled down: as §1
In a further series the test system is K562. The series can be described thus: Cytotoxicity against human K562 cells assessed as cell survival after 72 hrs by MTT assay. The format is functional, cell-based. Particulars: K562, 72 h. The method, boiled down: as §1
The test system of a further series is Salmonella enterica. The series can be described thus: Antibacterial activity against Salmonella enterica ATCC 13076 after 24 hrs by microbroth double dilution method. The format is functional. The settings on record: ATCC 13076, 24 h. The procedure, abridged:
as §2

A further series deals with Bacillus subtilis. The series can be described thus: Antibacterial activity against Bacillus subtilis ATCC 6633 after 24 hrs by microbroth double dilution method. The format is functional. The settings on record: ATCC 6633, 24 h. The method, boiled down: as §2
In a further series the test system is Artemia salina. The series can be described thus: Cytotoxicity in Brine shrimp assessed as nauplii mortality after 24 hrs. In kind it is organism-based. Particulars: in vivo. The method, boiled down: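 Artemia salina eggs hatched in aerated tap water with dried yeast at 18–20 °C under illumination for 48 h, and freshly hatched nauplii were used. Compounds in DMSO (0.01–1 mg) were added to 950 µL artificial seawater containing 10–20 nauplii, with 5% final DMSO. After 24 h under illumination at room temperature, dead and surviving nauplii were counted and statistically analysed.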

In general, IC50 refers to the concentration that inhibits the measured activity by half. One may read the MIC as the smallest concentration in the dilution series that meets the test's criterion for growth inhibition. High values mean weaker potency, low ones greater potency. The term LC50 denotes the concentration that kills 50% of the test population.

≈ marks a conversion by molar mass, not a printed value.

`CC1=CCC[C@H]2[C@](C)(CC3=CC(=O)C=C(N[C@@H](Cc4c[nH]c5ccccc45)C(=O)O)C3=O)[C@@H](C)CC[C@]12C`: the IC50 came to 14.8 µM in [1]; 22.9 µM with MDA-MB-453; 157 µM in the series with MRC5; 39.6 µM with A549; 16.2 µM in the series with HeLa; 16.1 µM in the series with K562. The MIC in the series with Saccharomyces cerevisiae (ATCC 9763, 24 h) was less than 2.39 µM; against Staphylococcus aureus it was 19.1 µM (≈ 9.81 µg/mL); with Micrococcus luteus it was 19.1 µM (≈ 9.81 µg/mL); with Candida albicans (ATCC 10231, 24 h) it was 305 µM (≈ 157 µg/mL); against Micrococcus flavus it was 37.9 µM (≈ 19.5 µg/mL); against Escherichia coli, 19.1 µM (≈ 9.81 µg/mL). Besides, the MIC in the series with Kocuria rhizophila is 305 µM (≈ 157 µg/mL); with Aspergillus brasiliensis (ATCC 16404, 24 h), 1220 µM (≈ 626 µg/mL); in the series with Clostridium sporogenes it was 37.9 µM (≈ 19.5 µg/mL); in the series on Proteus hauseri, 37.9 µM (≈ 19.5 µg/mL); against Pseudomonas aeruginosa, 37.9 µM (≈ 19.5 µg/mL); against Salmonella enterica, 19.1 µM (≈ 9.81 µg/mL). In the series on Bacillus subtilis, this molecule displayed an MIC of 37.9 µM (≈ 19.5 µg/mL).
`CC(C)C[C@H](NC1=CC(=O)C=C(C(C)(C)C)C1=O)C(=O)O`: the IC50 in series [1] was 39.4 µM; in the series with MDA-MB-453 it was 84.9 µM; with MRC5, more than 200 µM; with A549, 97.9 µM; in the series with HeLa, 57.2 µM; in the series with K562, 76.5 µM. In addition, the MIC in the series with Saccharomyces cerevisiae (ATCC 9763, 24 h) worked out at 133 µM (≈ 39 µg/mL); against Staphylococcus aureus, 266 µM (≈ 78 µg/mL); in the series with Micrococcus luteus it was 266 µM (≈ 78 µg/mL); in the series on Candida albicans (ATCC 10231, 24 h), 536 µM (≈ 157 µg/mL); in the series with Micrococcus flavus, 2130 µM (≈ 625 µg/mL); against Escherichia coli, 266 µM (≈ 78 µg/mL). The MIC in the series on Kocuria rhizophila is 2130 µM (≈ 625 µg/mL); in the series with Aspergillus brasiliensis (ATCC 16404, 24 h) it was 1070 µM (≈ 313 µg/mL); in the series on Clostridium sporogenes, 2130 µM (≈ 625 µg/mL); in the series on Proteus hauseri, 2130 µM (≈ 625 µg/mL); against Pseudomonas aeruginosa, 4260 µM (≈ 1250 µg/mL); with Salmonella enterica, 2130 µM (≈ 625 µg/mL). Moreover, the minimum inhibitory concentration (MIC) in the series with Bacillus subtilis was 2130 µM (≈ 625 µg/mL). Moreover, the LC50 in the series with Artemia salina was 104.8 ppm.
For the molecule `CSCC[C@H](NC1=CC(=O)C=C(C(C)(C)C)C1=O)C(=O)O`, the half-maximal inhibitory concentration (IC50) is 34.8 µM in series [1]; 151 µM with MDA-MB-453; more than 200 µM with MRC5; more than 200 µM in the series with A549; 77.4 µM in the series on HeLa; 88.5 µM with K562. For the same molecule, the minimal inhibitory concentration (MIC) with Saccharomyces cerevisiae (ATCC 9763, 24 h) came to 505 µM (≈ 157 µg/mL); against Staphylococcus aureus, 1010 µM (≈ 313 µg/mL); with Micrococcus luteus it was 505 µM (≈ 157 µg/mL); with Candida albicans (ATCC 10231, 24 h), 505 µM (≈ 157 µg/mL); with Micrococcus flavus it was 2010 µM (≈ 626 µg/mL); in the series on Escherichia coli, 1010 µM (≈ 313 µg/mL). For the same molecule, the MIC in the series with Kocuria rhizophila came to 2010 µM (≈ 626 µg/mL); in the series on Aspergillus brasiliensis (ATCC 16404, 24 h), 2010 µM (≈ 626 µg/mL); against Clostridium sporogenes it was 2010 µM (≈ 626 µg/mL); against Proteus hauseri it was 2010 µM (≈ 626 µg/mL); against Pseudomonas aeruginosa, 2010 µM (≈ 626 µg/mL); in the series on Salmonella enterica, 2010 µM (≈ 626 µg/mL). This molecule displayed an MIC against Bacillus subtilis of 2010 µM (≈ 626 µg/mL). For the same molecule, in the series with Artemia salina, the LC50 is given as 360.2 ppm.
In the case of `NCC[C@H](O)C(=O)N[C@@H]1C[C@H](N)[C@@H](O[C@H]2O[C@H](CN)[C@@H](O)[C@H](O)[C@H]2O)[C@H](O)[C@H]1O[C@H]1O[C@H](CO)[C@@H](O)[C@H](N)[C@H]1O` [AMIKACIN], the MIC against Staphylococcus aureus was 18.8 µM (≈ 11 µg/mL); against Micrococcus luteus, 13.7 µM (≈ 7.99 µg/mL); against Micrococcus flavus it was 3.42 µM (≈ 2 µg/mL); against Escherichia coli, 8.54 µM (≈ 5 µg/mL); in the series with Kocuria rhizophila, 3.42 µM (≈ 2 µg/mL); in the series on Clostridium sporogenes, 25.6 µM (≈ 15 µg/mL). Moreover, the MIC against Proteus hauseri is 11.9 µM (≈ 7 µg/mL); against Pseudomonas aeruginosa, 85.4 µM (≈ 50 µg/mL); against Salmonella enterica, 13.7 µM (≈ 8 µg/mL); against Bacillus subtilis, 71.7 µM (≈ 42 µg/mL).
As to NYSTATIN, the values for the MIC in the series with Saccharomyces cerevisiae, in the series on Candida albicans and in the series on Aspergillus brasiliensis were 1350 µM, 2700 µM and 1350 µM, respectively.

For the origin of these results see ChEMBL document CHEMBL3627646, “Synthesis and biological activity of amino acid derivatives of avarone and its model compound” (Bioorg Med Chem, 2015).
